Source: ChEMBL document CHEMBL4041524, “Synthesis and Characterization of a Novel γ-Aminobutyric Acid Type A (GABAA) Receptor Ligand That Combines Outstanding Metabolic Stability, Pharmacokinetics, and Anxiolytic Efficacy” (J Med Chem, 2016)
Calls of active or inactive are those of the source. No cut-off for these calls is given here.

Key:
[1] = molecular target: T1, GABA-A receptor; alpha-3/beta-3/gamma-2 (Homo sapiens, UniProt P18507+P28472+P34903); assay: Binding affinity to human GABAA alpha3beta3gamma2 receptor expressed in HEK293 cells assessed as GABA-induced membrane potential change preincubated for 3 mins followed by addition of GABA measured after 3 mins by FLIPR assay; type: cell-based
T1 sequence (P18507 whole entry): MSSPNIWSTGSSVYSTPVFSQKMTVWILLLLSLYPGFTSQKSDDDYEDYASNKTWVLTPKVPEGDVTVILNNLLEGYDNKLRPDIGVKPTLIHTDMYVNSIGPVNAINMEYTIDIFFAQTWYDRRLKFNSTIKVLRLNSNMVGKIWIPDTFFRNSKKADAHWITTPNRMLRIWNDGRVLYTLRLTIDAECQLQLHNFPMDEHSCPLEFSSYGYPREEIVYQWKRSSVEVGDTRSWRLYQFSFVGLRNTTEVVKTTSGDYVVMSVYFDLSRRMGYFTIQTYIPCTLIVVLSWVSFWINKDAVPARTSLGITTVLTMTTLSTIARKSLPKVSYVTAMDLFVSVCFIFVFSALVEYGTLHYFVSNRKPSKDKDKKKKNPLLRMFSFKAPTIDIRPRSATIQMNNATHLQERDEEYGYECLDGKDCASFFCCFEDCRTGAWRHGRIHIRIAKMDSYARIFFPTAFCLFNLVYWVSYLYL
T1 sequence (P28472 whole entry): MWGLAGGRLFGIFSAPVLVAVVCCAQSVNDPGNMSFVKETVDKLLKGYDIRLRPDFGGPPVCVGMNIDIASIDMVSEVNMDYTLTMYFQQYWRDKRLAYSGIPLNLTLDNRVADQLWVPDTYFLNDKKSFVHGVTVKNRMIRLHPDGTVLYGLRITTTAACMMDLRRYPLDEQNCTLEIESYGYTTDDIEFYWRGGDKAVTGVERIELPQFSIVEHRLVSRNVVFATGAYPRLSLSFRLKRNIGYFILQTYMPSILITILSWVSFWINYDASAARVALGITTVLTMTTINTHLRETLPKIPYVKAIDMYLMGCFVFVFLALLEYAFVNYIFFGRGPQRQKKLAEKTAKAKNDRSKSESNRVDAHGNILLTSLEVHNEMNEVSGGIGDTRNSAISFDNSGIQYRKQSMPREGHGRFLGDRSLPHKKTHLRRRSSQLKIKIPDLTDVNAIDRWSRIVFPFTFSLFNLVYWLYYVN
T1 sequence (P34903 whole entry): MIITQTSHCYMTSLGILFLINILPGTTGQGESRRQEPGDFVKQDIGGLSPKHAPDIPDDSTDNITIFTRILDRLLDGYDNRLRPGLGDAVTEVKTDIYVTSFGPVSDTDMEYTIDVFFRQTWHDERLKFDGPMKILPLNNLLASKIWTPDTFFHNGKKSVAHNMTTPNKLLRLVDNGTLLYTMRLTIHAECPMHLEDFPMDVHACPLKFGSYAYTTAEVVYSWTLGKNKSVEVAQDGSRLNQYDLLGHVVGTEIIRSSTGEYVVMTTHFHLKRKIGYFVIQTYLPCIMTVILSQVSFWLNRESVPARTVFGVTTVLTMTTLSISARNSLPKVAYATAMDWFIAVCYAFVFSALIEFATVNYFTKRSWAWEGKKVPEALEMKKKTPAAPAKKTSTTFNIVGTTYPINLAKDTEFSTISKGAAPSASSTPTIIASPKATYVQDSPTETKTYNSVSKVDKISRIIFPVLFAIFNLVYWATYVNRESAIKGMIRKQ
In short: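 Stably transfected HEK293T cells expressing α1β3γ2 (n = 2) or α3β3γ2 (n = 1) GABAARs. Membrane potential was read as fluorescence changes on a FLIPR Tetra, and EC50 was derived.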

[2] = Cytotoxicity against HEK293T cells assessed as viable cells measured after 18 hrs by CellTiter-Glo assay; type: cell-based, HEK-293T; conditions: human, read-out: LD50
In short: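 HEK293T cells were exposed to compound for 18 h (n = 4). Viable cells were quantified with CellTiter-Glo, and LD50 was derived.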

[3] = system: Mus musculus; assay: Toxicity in Swiss mouse assessed as change in motor coordination by measuring number of falls from the rotating rod at 30 mg/kg, ip administered 30 mins prior to testing measured for 2 mins by rotarod test relative to control; type: organism-based; conditions: in vivo
In short: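 The same mice used for marble burying were placed on a rotarod at 4 r.p.m. for 2 min. No fall was scored success, one fall partial, and two falls failure.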

[4] = molecular target: T2, GABA-A receptor; alpha-1/beta-3/gamma-2 (Homo sapiens) (UniProt P14867+P18507+P28472); assay: Modulation of recombinant GABA alpha1beta3gamma2 receptor (unknown origin) expressed in Xenopus laevis oocytes assessed as change in GABA-induced EC(3 to 6) current at 1 uM by two-electrode voltage clamp assay; type: cell-based
In short: (§1)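 Xenopus laevis oocytes expressing α1, α2, α3 or α5 β3γ2 GABAARs were recorded by two-electrode voltage clamp. Modulation of the GABA EC3-6 current (taken as 100%) was tested at 100 nM, 1 μM and 10 μM in the same cells. Values are mean ± SEM, n = 3–4.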

[5] = molecular target: GABA-A receptor; alpha-5/beta-3/gamma-2 (Homo sapiens) (UniProt P18507+P28472+P31644); assay: Modulation of recombinant GABA alpha5beta3gamma2 receptor (unknown origin) expressed in Xenopus laevis oocytes assessed as change in GABA-induced EC(3 to 6) current at 10 uM by two-electrode voltage clamp assay; type: cell-based; in short: as §1
[6] = molecular target: T1, GABA-A receptor; alpha-3/beta-3/gamma-2; assay: Modulation of recombinant human GABA alpha3beta3gamma2 receptor expressed in HEK293 cells assessed as change in GABA-induced current at -80 mV holding potential preincubated for 3 mins followed by co-administration of GABA by electrophysiology method; type: cell-based
[7] = Drug uptake in Sprague-Dawley rat brain at 10 mg/kg, ip measured after 4 hrs; type: ADME, organism-based; conditions: read-out: Drug uptake
In short: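 Rats were given 10 mg/kg i.p. (n = 3), and total plasma and brain concentrations were measured at 4 h. Unbound concentrations were calculated as Fu × total concentration, and Kp,uu = Cu,brain/Cu,plasma.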

[8] = system: Rattus norvegicus; assay: Anxiolytic like activity in water-deprived Sprague-Dawley rat assessed as increase in water drinking time during punished period at 30 mg/kg, po administered 30 prior to testing by Vogel conflict test relative to vehicle control; type: functional
In short: (§2)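 Water-deprived male Sprague-Dawley rats (n = 6–8) drank during unpunished and punished periods, with licking suppressed by mild shock in punished periods. Compounds were given 30 min before testing. Analysis was ANOVA with Dunnett's test.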

[9] = system: Rattus norvegicus; assay: Anxiolytic like activity in water-deprived Sprague-Dawley rat assessed as increase in water drinking time during punished period at 3 mg/kg, po administered 30 mins prior to testing by Vogel conflict test relative to control; type: functional, organism-based; in short: as §2
[10] = system: Rattus norvegicus; assay: Anxiolytic like activity in water-deprived Sprague-Dawley rat assessed as increase in water drinking time during punished period at 60 mg/kg, po administered 30 mins prior to testing by Vogel conflict test relative to control; type: functional; in short: as §2
[11] = molecular target: T2, GABA-A receptor; alpha-1/beta-3/gamma-2 (Homo sapiens); assay: Modulation of recombinant GABA alpha1beta3gamma2 receptor (unknown origin) expressed in Xenopus laevis oocytes assessed as change in GABA-induced EC(3 to 6) current by two-electrode voltage clamp assay; type: cell-based; in short: as §1

C#Cc1ccc2c(c1)C(c1ccccn1)=NCc1c(-c3cnco3)ncn1-2
EC50 [1]: 937 nM
CC50 at 18 h [2]: > 100000 nM
Activity [3]: Non-Toxic
Activity [4]: 155%
Activity [5]: 246%
EC50 [6]: 205 nM
concentration at 4 h [7]: 2050 nM
Activity [8]: 220%
Activity [9]: inactive
Activity [10]: 200%
Activity [11]: Dose-dependent effect
